Consider 59 compounds from PubChem BioAssay AID449761 (Broad Institute, 2010).

Records with an inconclusive call do not appear. The source made the active and inactive calls.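 Rule for the calls: active = compounds raising caspase signal with fitted AC50 no more than tenfold above the top tested dose; inconclusive = flat curve at 30 to 70% activity, or unusable fit; inactive = the rest.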

The subject of this test is MEF WT non-primed, caspase-Glo luminescence, 3 h. The test can be described thus: caspase activation in non-primed cells, dose response, counter-screen for Bcl2-A1 inhibitor project, cell-based, caspase-Glo luminescence, 3 h (AID 449761). A digest of the protocol:
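Assay system: Non-primed wild-type MEF cells; Quantity: 2500 cells per well; Doses: 100 nL compound added per well by pin transfer; Medium: RPMI-1640 plus 10% FBS; Detection: CaspaseGlo luminescence; Timing: 3 h compound at 37 °C, 1 h reagent at RT.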
By AC50 is commonly meant the concentration giving half of the maximal activity seen. As for `COc1ccc(-c2cc(=O)oc3c(C)c(OC(=O)c4cccs4)ccc23)cc1`, the AC50 was 29.1 µM. To `CCOc1cc(/C=N/Nc2cc(C)nc(-n3nc(C)cc3C)n2)ccc1O` belongs > 35 µM (inactive).

`O=C(Nc1ccc(Cl)cc1Cl)c1cccc(N2C(=O)C=CC2=O)c1`: the AC50 is 35.8 µM. For the compound `O=C(NCCc1ccccc1)C(c1cccs1)N(C(=O)CCl)c1ccc(Cl)cc1` (centres undefined), the AC50 is 16.4 µM. As for `Cc1ccc(C2(c3ccc(C)cc3)CC2C(=O)Nc2ccc([N+](=O)[O-])cc2O)cc1` (centres undefined), the AC50 is > 35 µM (inactive). Next, `COC(=O)[C@@]1(C)CC[C@]2(C)CC[C@@]3(C)C(=CC(=O)C4[C@@]5(C)CC[C@H](O)C(C)(C)[C@@H]5CC[C@]43C)[C@H]2C1` (some centres undefined): > 35 µM (inactive). For the compound `O=c1c(Cl)c(Cl)cnn1Cc1ccccc1Cl`, the AC50 was > 35 µM (inactive). To `COc1ccc(C[C@H]2NC[C@H](O)[C@H]2OC(C)=O)cc1` belongs > 35 µM (inactive). To `O=C(NC1CCCCC1)C(c1ccc(F)cc1)N(CCc1ccccc1)C(=O)CN1C(=O)c2ccccc2S1(=O)=O` (centres undefined) belongs 19.6 µM; to `COc1cc(C(=O)Nc2cc3c(cc2N2CCCCC2)n(C)c(=O)n3C)cc(OC)c1OC`, > 35 µM (inactive).

Take `CC(C)c1cccc(-c2ccc3c(c2)S(=O)(=O)c2cccc(C(=O)NC4CCCC4)c2C3=O)c1`: the AC50 was > 35 µM (inactive). Regarding `CCc1ccc(NC(=O)c2nc(S(=O)(=O)Cc3ccccc3)ncc2Cl)cc1`, the AC50 is > 35 µM (inactive). `O=[N+]([O-])/C=C/c1ccc2c(ccn2Cc2ccccc2)c1`: the AC50 was 12.6 µM.

For `COc1cc(NC(=O)c2ccccc2F)ccc1NC(=O)c1cc2ccccc2o1`, the AC50 is 36.6 µM.

Turning to `COc1cc2ncnc(NCc3ccc(F)cc3)c2cc1OC`, the AC50 was > 35 µM (inactive). With `N#C/C(=C\c1ccc(OCc2ccccc2)cc1)C(=O)Nc1nc2c(s1)CCN(Cc1ccccc1)C2`, the AC50 was > 35 µM (inactive). In the case of `COc1ccc(OC)c(NC(=O)c2cc(-c3cc(C)ccc3O)n[nH]2)c1`, the AC50 is > 35 µM (inactive). Take `CC(C)(C)c1ccc(C(=O)Nc2ccc(O)c3c(=O)cc(-c4cccc(Cl)c4)oc23)cc1`: the AC50 was > 35 µM (inactive). To `Cc1nn(-c2ccccc2)c(C)c1/C=N/NC(=O)CSc1nc2ccccc2c(=O)n1-c1ccc(Br)cc1` belongs 36 µM; to `O=C(Nc1ccc2oc(-c3ccccc3Cl)nc2c1)c1cncc(Br)c1`, 30.7 µM. On to `COc1ccc2cc(C)c3nnc(SCC(=O)Nc4nc(-c5ccc(F)cc5)cs4)n3c2c1`, for which the AC50 was 26.2 µM. As for `O=C(NC[C@H]1CCCO1)c1cccc2c1C(=O)c1ccc(-c3ccc(F)cc3OCc3ccccc3)cc1S2(=O)=O`, the AC50 is > 35 µM (inactive).

With `Cc1c(C=O)c(C=O)c(C)n1Cc1ccccc1`, the AC50 is > 35 µM (inactive). Turning to `CCOC(=O)c1sc(NC(=O)CSc2nc(C)cc(C)c2C#N)c(C#N)c1C`, the AC50 is > 35 µM (inactive). As to `CCOC(=O)Cc1csc(/N=C/c2c(O)n(-c3ccc(C)c(C)c3)c(=O)c3ccccc23)n1`, the AC50 was 9.55 µM. Consider `O=C(Oc1cccc(/C=N/Nc2nc(Nc3ccccc3)nc(N3CCOCC3)n2)c1)c1ccco1`, for which the AC50 was > 35 µM (inactive). With `O=C(NCc1ccccc1Br)c1cccc2c1C(=O)c1ccc(-c3ccc(OC(F)(F)F)cc3)cc1S2(=O)=O`, the AC50 was > 35 µM (inactive).

For `COc1ccc2[nH]c3c(=O)n(/N=C/[C@H]4C(C)C=C(C)CC4C)c(=O)[nH]c3c2c1` (some centres undefined), the half-maximal activity concentration (AC50) is 10.1 µM. For the compound `CC(C)CC(NC(=O)c1ccc(Cl)cc1)C(=O)OCC(=O)c1ccc2c(c1)NC(=O)CO2` (centres undefined), the AC50 is 4.28 µM. Consider `COCc1cc(C)nc(SCC(=O)Nc2nc(C)cs2)c1C#N`, for which the AC50 is > 35 µM (inactive). Consider `Cc1ccc(NC(=O)c2ccc(N/N=C/c3cccc(O)c3)c([N+](=O)[O-])c2)cc1`, for which the AC50 was 29.8 µM. Consider `NS(=O)(=O)c1ccc(N/N=C2/CCCCC2C2CCCCC2)c([N+](=O)[O-])c1` (centres undefined), for which the AC50 was 33.5 µM. Turning to `CCc1nnc(NC(=O)CSc2nc(-c3ccccc3)cc(-c3ccc(F)cc3)c2C#N)s1`, the AC50 was 32.2 µM. Turning to `Cc1cc(C)cc(Cn2ncc(Cl)c(Cl)c2=O)c1`, the AC50 is > 35 µM (inactive). `CCc1ccc(Nc2n[n+](-c3ccccc3)c(/C=C/c3ccccc3)s2)cc1`: the concentration at half-maximal activity (AC50) is 9.79 µM. To `CCOC(=O)CSC1=N/C(=C/c2ccc(-n3cncn3)cc2)C(=O)N1C(C)=O` belongs > 35 µM (inactive); to `CCOC(=O)/C(=C\c1ccc(OC(F)F)cc1)C1=Nn2c(nnc2-c2ccc(Cl)cc2)SC1`, 4.15 µM; to `O=S1(=O)CCOC[C@H](CC2CCCCC2)N1Cc1cccc(Cl)c1`, > 35 µM (inactive). Turning to `C=CC(=O)Nc1ccc(CN2C(=O)N(c3c(Cl)c(OC)cc(OC)c3Cl)Cc3cnc(NCCCCN(CC)CC)nc32)cc1`, the AC50 is > 35 µM (inactive).

Consider `CCC(Sc1nc2cc3c(cc2c(=O)n1Cc1ccco1)OCO3)C(=O)Nc1cccc(OC)c1` (centres undefined), for which the AC50 is > 35 µM (inactive). To `CCS(=O)(=O)c1ncc(Cl)c(C(=O)Nc2ccccc2OC)n1` belongs > 35 µM (inactive); to `C=C1CCc2c([nH]c3ccc(OCC(C)C)cc23)C1=O`, 14.2 µM; to `COc1cccc(C(=O)C(C#N)=C(SC)SC)c1`, > 35 µM (inactive).

As for `Cc1nn(-c2ccccc2)c(Cl)c1CN(C(=O)CCl)c1ccc(Cl)cc1`, the AC50 was 24.6 µM.

Take `CCOc1cccc(C(=O)Nc2cccc(-c3nnc(-c4ccc(C)cc4)o3)c2)c1`: the AC50 is 23.6 µM. Consider `Nc1nc(F)nc2c1ncn2[C@@H]1O[C@H](CO)[C@@H](O)[C@H]1O`, for which the AC50 is > 35 µM (inactive). As to `CCn1c(SCC(=O)c2ccccc2)nnc1-c1cc2cc(Br)ccc2o1`, the AC50 was > 35 µM (inactive). `CC1CCc2c(sc3nc(C(C)(C)C)nc(N4CCN(C(=O)CCl)CC4)c23)C1` (centres undefined): the AC50 was 13 µM. `CCOc1ccc(OCC(=O)N(CCC2=CCCCC2)c2c(N)n(Cc3ccccc3)c(=O)[nH]c2=O)cc1`: the half-maximal activity concentration (AC50) was 26.8 µM. Consider `CCCCCCCC/C=C\CCCCCCCC(=O)NCCc1ccc(O)c(O)c1`, for which the AC50 is 14 µM.

With `Nc1c(C(=O)Nc2ccc(S(=O)(=O)N3CCCC3)cc2)sc2nc3ccc(OC(F)(F)F)cc3cc12`, the AC50 was 30.7 µM. For the compound `Cc1ccc(C#N)c(SCC(=O)Nc2nccs2)n1`, the AC50 is > 35 µM (inactive). As to `N#Cc1cccnc1N1CCN(C(=O)c2cccc3c2C(=O)c2ccc(-c4ccc(Cl)c(C(F)(F)F)c4)cc2S3(=O)=O)CC1`, the AC50 is > 35 µM (inactive). On to `CCOC(=O)C(C(=O)OCC)c1cc(Br)c2noc3c2c1C(=O)c1ccccc1-3`, for which the AC50 was 8.67 µM. As for `O=C(NN=C1c2ccccc2-c2ccccc21)c1cccc(Br)c1`, the AC50 is 35.6 µM.

For `COc1cc(/C=C(/C#N)C(=O)Nc2ccc(Cl)cc2)ccc1Oc1nc(Cl)ncc1F`, the AC50 is > 35 µM (inactive). As for `CC1CC(C)CN(C(=O)c2ccc(-c3ccc([N+](=O)[O-])cc3)o2)C1` (centres undefined), the AC50 is > 35 µM (inactive). As to `CCOc1ccc(NC(=S)NC(=O)/C=C/c2ccc(C)cc2)c([N+](=O)[O-])c1`, the AC50 was 21.7 µM. Consider `C#CC(=O)N(c1cc(OC)ccc1OC)C(C(=O)NC1CCCC1)c1cccs1` (centres undefined), for which the AC50 is > 35 µM (inactive).
